Source: ChEMBL document CHEMBL1130822, “Synthesis and biological evaluation of new tetrahydronaphthalene derivatives as thromboxane receptor antagonists” (Bioorg Med Chem Lett, 1998)

How the values were obtained:
Oryctolagus cuniculus = species on record: Oryctolagus cuniculus; assay: Compound was tested for inhibition of U-46,619 induced contraction of isolated rabbit saphenous vein; assay type: functional; conditions: for Kb: Oryctolagus cuniculus, Saphenous vein, read-out: pA2 (converted)
How it was run: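 Isolated rabbit saphenous vein rings contracted with increasing U46619 concentrations in the absence or presence of compound; antagonism quantified as pA2 values.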

Homo sapiens = species on record: Homo sapiens; assay: Compound was tested for inhibition of U-46,619 induced aggregation of human platelets; assay type: functional
How it was run: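 Human platelet-rich plasma aggregated with the TP-receptor agonist U46619, with and without compound; inhibition of aggregation measured and IC50 expressed in μM.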

Cavia porcellus = species on record: Cavia porcellus; assay: Compound was tested for inhibition of U-46,619 induced increase in tracheal pressure of guinea pigs; assay type: functional, Trachea; conditions: for ED50: Cavia porcellus, Trachea, read-out: ID50
How it was run: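 Compound given i.v. to guinea pigs; tracheal pressure rise evoked with U46619 by the Konzett–Rossler technique; ID50 expressed in μg/kg.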

| IC50 (Homo sapiens; Homo sapiens) | IC50 (Homo sapiens) | SMILES | Kb (Oryctolagus cuniculus) | ED50 (Cavia porcellus) | ID50 (Cavia porcellus) | pA2 (Oryctolagus cuniculus) |
| --- | --- | --- | --- | --- | --- | --- |
| – | 230 nM | Cc1ccc2c(c1CCC(=O)O)CCC(NS(=O)(=O)c1ccc(Cl)cc1)C2 (stereo in doubt) | – | – | 0.035 mg/kg | – |
| – | 330 nM | Cc1ccc2c(c1CCC(=O)O)CCC(NS(=O)(=O)c1ccc(Cl)cc1)C2 (stereo in doubt; 2a) | – | – | 0.031 mg/kg | 8.9 |

Second part, the molecule before the results:

| SMILES | IC50 (Homo sapiens; Homo sapiens) | IC50 (Homo sapiens) | Kb (Oryctolagus cuniculus) | ED50 (Cavia porcellus) | ID50 (Cavia porcellus) | pA2 (Oryctolagus cuniculus) |
| --- | --- | --- | --- | --- | --- | --- |
| O=C(O)CC/C=C\C[C@@H]1CO[C@H](c2ccccc2Cl)O[C@@H]1c1ccccc1O | 13 nM | – | 2.51 nM | 0.0007 mg/kg | – | – |
| O=C(O)CCn1c2c(c3ccccc31)CC(NS(=O)(=O)c1ccc(F)cc1)CC2 (single isomer, unassigned) [RAMATROBAN] | 380 nM | – | 12.6 nM | 0.017 mg/kg | – | – |
| Cc1ccc2c(c1CCC(=O)O)CCC(NS(=O)(=O)c1ccc(Cl)cc1)C2 (stereo in doubt; 2a (l)) | – | 780 nM | – | – | 0.015 mg/kg | 8.2 |
